{"source": "ChEMBL document CHEMBL1129648", "about": "“Synthesis and selective coronary vasodilatory activity of 3,4-dihydro-2,2-bis(methoxymethyl)-2H-1-benzopyran-3-ol derivatives: novel potassium channel openers” (J Med Chem, 1996)", "data": [{"system": "Canis familiaris", "experiment": "Dose causing a 50% increase of coronary blood flow in anesthetized dogs relative to the flow increase caused by injection of 1 microg of nifedipine (100%) after intracoronary administration.", "assay_type": "functional, Canis lupus familiaris, Coronary artery", "in_short": "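Anesthetized dogs; compound dissolved in 30% DMF, diluted with saline, injected into the coronary artery. Perfusion pressure and systemic blood pressure measured by pressure transducers.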", "units": {"ED50": "µg"}, "values": [{"smiles": "CCOCC1(COCC)Oc2ccc(C#N)cc2[C@@H](N=C(NC#N)c2cccnc2)[C@@H]1O", "ED50": ">30"}, {"smiles": "COCC1(COC)Oc2ccc(C#N)cc2[C@@H](Nc2ccc(=O)n(CC#N)n2)[C@@H]1O", "ED50": 5}, {"smiles": "COCC1(COC)Oc2ccc(C#N)cc2[C@@H](Nc2ccc(O)nn2)[C@@H]1O", "ED50": 6.2}, {"smiles": "CCCCCCCn1nc(N[C@@H]2c3cc(C#N)ccc3OC(COC)(COC)[C@H]2O)ccc1=O", "ED50": 13}, {"smiles": "N#CNC(=N[C@@H]1c2cc(C#N)ccc2OC2(COCOC2)[C@H]1O)c1cccnc1", "ED50": ">30"}, {"smiles": "CC1(C)Oc2ccc(C#N)cc2[C@@H](N=C(NC#N)c2cccnc2)[C@@H]1O", "ED50": 1.3}, {"smiles": "COCC1(COC)Oc2ccc(C#N)cc2[C@@H](Nc2ccc(=O)n(Cc3ccccc3)n2)[C@@H]1O", "ED50": 28}, {"smiles": "COCC1(COC)Oc2ccc(C#N)cc2[C@@H](Nc2ccc(=O)n(CCSC)n2)[C@@H]1O", "ED50": 3.3}, {"smiles": "COCC1(COC)Oc2ccc(C#N)cc2[C@@H](N=C(NC#N)Nc2ccccc2)[C@@H]1O", "ED50": ">30"}, {"smiles": "COCC1(COC)Oc2ccc(C#N)cc2[C@@H](N=C(NC#N)c2cccnc2)[C@@H]1O", "ED50": 14}, {"smiles": "COCC1(COC)Oc2ccc(C#N)cc2[C@@H](NC(=O)Nc2ccccc2)[C@@H]1O", "ED50": ">30"}, {"smiles": "COCC1(COC)Oc2ccc(C#N)cc2[C@@H](Oc2ccc(=O)n(C)n2)[C@@H]1O", "ED50": 6.4}, {"smiles": "CCCn1nc(N[C@@H]2c3cc(C#N)ccc3OC(COC)(COC)[C@H]2O)ccc1=O", "ED50": 1.5}, {"smiles": "COCC1(COC)Oc2ccc(Br)cc2[C@@H](Nc2ccc(=O)n(C)n2)[C@@H]1O", "ED50": 2.3}, {"smiles": "C=CCn1nc(N[C@@H]2c3cc(C#N)ccc3OC(COC)(COC)[C@H]2O)ccc1=O", "ED50": 1.2}, {"smiles": "CC1(COc2ccccc2)Oc2ccc(C#N)cc2[C@@H](N=C(NC#N)c2cccnc2)[C@@H]1O", "note": "(stereo partly drawn)", "ED50": ">30"}, {"smiles": "COCCn1nc(N[C@@H]2c3cc(C#N)ccc3OC(COC)(COC)[C@H]2O)ccc1=O", "ED50": 4.1}, {"smiles": "COCC1(COC)Oc2ccc(C#N)cc2[C@@H](N=C(NC#N)c2ccccc2)[C@@H]1O", "ED50": 5.4}, {"smiles": "COCC1(COC)Oc2ccc(C#N)cc2[C@@H](Nc2ccc(=O)n(CC3CC3)n2)[C@@H]1O", "ED50": 1.5}, {"smiles": "COCC1(COC)Oc2ccc(C#N)cc2[C@@H](NC(=O)c2cccnc2)[C@@H]1O", "ED50": 14}, {"smiles": "COCC1(COC)Oc2ccc(C#N)cc2[C@@H](Nc2ccc(=O)n(C(C)C)n2)[C@@H]1O", "ED50": 1.3}, {"smiles": "COCC1(COC)Oc2ccc(C#N)cc2[C@@H](Nc2ccc(=O)n(CCC(=O)OC)n2)[C@@H]1O", "ED50": 2.3}, {"smiles": "COCC1(C)Oc2ccc(C#N)cc2[C@@H](N=C(NC#N)c2cccnc2)[C@@H]1O", "note": "(stereo partly drawn)", "ED50": 17}, {"smiles": "COCC1(COC)Oc2ccc(Br)cc2[C@@H](N=C(NC#N)c2cccnc2)[C@@H]1O", "ED50": 20}, {"smiles": "COCC1(COC)Oc2ccc(C#N)cc2[C@@H](Nc2ccc(=S)n(C)n2)[C@@H]1O", "ED50": 24}, {"smiles": "COCC1(COC)Oc2ccc(C#N)cc2[C@@H](Nc2ccc(=O)n(C)n2)[C@@H]1O", "ED50": 0.58}, {"smiles": "COCC1(COC)Oc2ccc([N+](=O)[O-])cc2[C@@H](Nc2ccc(=O)n(C)n2)[C@@H]1O", "ED50": 1.1}, {"smiles": "COCC1(COC)Oc2ccc(C#N)cc2[C@@H](Nc2ccc(=O)n(CCF)n2)[C@@H]1O", "ED50": 1.8}, {"smiles": "COCC1(COC)Oc2ccc(C#N)cc2[C@@H](N=C(C)NC#N)[C@@H]1O", "ED50": 6}, {"smiles": "COCC1(COC)Oc2ccc(C#N)cc2[C@@H](Nc2ccc(=O)n(CC(=O)O)n2)[C@@H]1O", "ED50": ">30"}, {"smiles": "COCC1(COC)Oc2ccc([N+](=O)[O-])cc2[C@@H](N=C(NC#N)c2cccnc2)[C@@H]1O", "ED50": 4.4}, {"smiles": "COCC1(COC)Oc2ccc(C#N)cc2[C@@H](Nc2ccc(=O)n(CC(F)(F)F)n2)[C@@H]1O", "ED50": 6.4}, {"smiles": "COCC1(COC)Oc2ccc(C#N)cc2[C@@H](Nc2ccc(=O)n(-c3ccc([N+](=O)[O-])cc3)n2)[C@@H]1O", "ED50": ">30"}, {"smiles": "CCCC1(C)Oc2ccc(C#N)cc2[C@@H](N=C(NC#N)c2cccnc2)[C@@H]1O", "note": "(stereo partly drawn)", "ED50": 20}, {"smiles": "COCC1(COC)Oc2ccc(C#N)cc2[C@@H](Nc2ccc(=O)n(CC[N+](=O)[O-])n2)[C@@H]1O", "ED50": 1.6}, {"smiles": "COCC1(COC)Oc2ccc(C#N)cc2[C@@H](Nc2ccc(=O)n(CC(=O)OC)n2)[C@@H]1O", "ED50": 17}, {"smiles": "CCn1nc(N[C@@H]2c3cc(C#N)ccc3OC(COC)(COC)[C@H]2O)ccc1=O", "ED50": 0.57}]}, {"species": "Sus scrofa", "experiment": "Vasorelaxant effect on KCl-Induced contraction of porcine coronary artery", "assay_type": "functional", "units": {"IC50": "nM"}, "values": [{"smiles": "O=C(NCCO[N+](=O)[O-])c1cccnc1", "note": "[NICORANDIL]", "IC50": 3200}, {"smiles": "COC(=O)C1=C(C)NC(C)=C(C(=O)OC)C1c1ccccc1[N+](=O)[O-]", "note": "[NIFEDIPINE]", "IC50": 3.6}, {"smiles": "CC1(C)Oc2ccc(C#N)cc2[C@@H](N2CCCC2=O)[C@@H]1O", "note": "[LEVCROMAKALIM]", "IC50": 360}]}, {"species": "Rattus norvegicus", "experiment": "Vasorelaxant effect on KCl-Induced contraction of rat aorta", "assay_type": "functional", "in_short": "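Isolated strips in Krebs-Henseleit solution, 37 °C, gassed with 95% O2/5% CO2, under 1 g resting load; isometric tension recorded. Strips contracted with 30 or 40 mM KCl. Cumulative concentration-relaxation curves; mean IC50 taken as concentration giving 50% relaxation of the KCl-induced contraction.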", "units": {"IC50": "nM"}, "values": [{"smiles": "O=C(NCCO[N+](=O)[O-])c1cccnc1", "note": "[NICORANDIL]", "IC50": 13000}, {"smiles": "COC(=O)C1=C(C)NC(C)=C(C(=O)OC)C1c1ccccc1[N+](=O)[O-]", "note": "[NIFEDIPINE]", "IC50": 3.6}, {"smiles": "CC1(C)Oc2ccc(C#N)cc2[C@@H](N2CCCC2=O)[C@@H]1O", "note": "[LEVCROMAKALIM]", "IC50": 290}, {"smiles": "COCC1(COC)Oc2ccc(C#N)cc2[C@@H](Nc2ccc(=O)n(C)n2)[C@@H]1O", "IC50": 300}]}, {"system": "not listed separately", "experiment": "Vasorelaxant effect on KCl-Induced contraction of porcine coronary artery vs rat aorta", "assay_type": "functional", "in_short": "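Isolated porcine coronary artery and rat aortic strips in organ bath, Krebs-Henseleit solution, 37 °C, gassed 95% O2/5% CO2; isometric tension under 1 g resting load. Strips contracted with 30 or 40 mM KCl. Mean IC50 (50% relaxation of KCl-induced contraction) from concentration-relaxation curves in each tissue.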", "values": [{"smiles": "COC(=O)C1=C(C)NC(C)=C(C(=O)OC)C1c1ccccc1[N+](=O)[O-]", "note": "[NIFEDIPINE]", "Ratio": 1}, {"smiles": "CC1(C)Oc2ccc(C#N)cc2[C@@H](N2CCCC2=O)[C@@H]1O", "note": "[LEVCROMAKALIM]", "Ratio": 0.81}]}, {"system": "not listed separately", "experiment": "Ratio of vasorelaxant effect on KCl-Induced contraction of rat aorta to that of porcine coronary artery", "assay_type": "functional", "values": [{"smiles": "O=C(NCCO[N+](=O)[O-])c1cccnc1", "note": "[NICORANDIL]", "Ratio": 4.06}, {"smiles": "COCC1(COC)Oc2ccc(C#N)cc2[C@@H](Nc2ccc(=O)n(C)n2)[C@@H]1O", "Ratio": 2.73}]}]}
